Laboratory results taken from paper PMC3771329 (Journal of the American Chemical Society, 2013).

Experiments:
furin = furin (Homo sapiens, UniProt P09958); experiment: Fluorescence spectrometry of probes incubated with and without furin; format: biochemical; conditions: 2 μM probe, furin (100 pmol·U−1) buffer (100 mM HEPES, 1 mM CaCl2, pH 7.5) with 1 mM TCEP, 3 h, 37 °C; n=3
[1] = system: MDA-MB-231 (furin-overexpressing) subcutaneous tumors; experiment: Furin-like activity photoacoustic imaging in mice, MDA-MB-231 tumors; format: in vivo; conditions: 25 nmol by tail vein; imaged every 15 min up to 60 min; n=4
Method in brief: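 Female nude (Nu/Nu) mice carried subcutaneous upper-thigh xenografts from 10 million MDA-MB-231 or LoVo cells, grown 3–4 weeks. Mice were under 2% isoflurane in oxygen with a tail-vein catheter. Tumors got an 11-min pre-scan at 740 nm. Test compound (25 nmol, diluted from DMSO stock into 150 μL sterile PBS) was given i.v. PA scans ran every 15 min for 1 h: 120 views, 100 pulses/view, 250 μm voxels, 3D back-projection reconstruction. Signal normalized to t=0; n=4/group, SD; two-sided paired t test.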

[2] = format: physicochemical; conditions: after incubation with furin, buffer pH 7.5 with TCEP, 37 °C, 3 h

Chain of furin (P09958 108-595 limits assumed): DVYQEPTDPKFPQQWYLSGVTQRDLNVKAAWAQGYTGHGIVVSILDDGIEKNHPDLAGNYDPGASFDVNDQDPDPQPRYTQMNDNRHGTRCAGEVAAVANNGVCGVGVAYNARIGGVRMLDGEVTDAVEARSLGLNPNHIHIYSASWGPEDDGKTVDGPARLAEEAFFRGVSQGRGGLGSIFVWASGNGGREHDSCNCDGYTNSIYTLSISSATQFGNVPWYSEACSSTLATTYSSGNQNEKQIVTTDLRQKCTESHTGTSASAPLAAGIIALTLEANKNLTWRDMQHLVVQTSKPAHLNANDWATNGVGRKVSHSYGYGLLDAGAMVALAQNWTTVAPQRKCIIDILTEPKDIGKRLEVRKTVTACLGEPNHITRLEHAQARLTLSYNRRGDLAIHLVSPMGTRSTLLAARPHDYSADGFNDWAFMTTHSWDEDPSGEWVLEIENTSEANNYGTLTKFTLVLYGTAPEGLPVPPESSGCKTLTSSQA

Ac-RRRVC(SEt)K(Atto740)-CABT [ESOR-PA02]
drop in fluorescence, incubated with furin relative to no furin added (furin): no significant decrease | PA signal in MDA-MB-231 tumors after probe injection [1]: very low levels of PA signal

Ac-RVRRC(SEt)K(Atto740)-CABT [ESOR-PA01]
drop in fluorescence, incubated with furin relative to no furin added (furin): 6 fold | precipitation / water solubility of the oligomers formed with furin [2]: no precipitate was formed
